Data on 1 molecule can be found in ChEMBL document CHEMBL1811814, “Synthesis and evaluation of indole, pyrazole, chromone and pyrimidine based conjugates for tumor growth inhibitory activities--development of highly efficacious cytotoxic agents” (Eur J Med Chem, 2010).

What all share (assay type): organism-based
The nature of data set [1]: Toxicity in mouse assessed as mouse survival administered intraperitoneally once daily measured after 19 days. The following applies: in vivo, ip. The method in brief:
(§1)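 Female athymic nude mice were given intraperitoneal injections of 400, 200 or 100 mg/kg, one mouse per dose level. Body weight loss was monitored, and survival was recorded after 19 days.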

Data set [2] relates to Mus musculus. In words: Toxicity in mouse assessed as mouse survival at 200 mg/kg, ip qd on day 19. Further details: dose 200 mg/kg, route intraperitoneal. The following applies: in vivo. The method, boiled down: as §1
Data set [3] deals with Mus musculus. In words: Toxicity in mouse assessed as mouse survival at 100 mg/kg, ip qd on day 19. Further details: dose 100 mg/kg, route intraperitoneal. The following applies: in vivo. The method, boiled down:
as §1

Data set [4] has as its system Mus musculus. In words: Toxicity in mouse assessed as mouse survival at 400 mg/kg, ip qd on day 19. Set-up: dose 400 mg/kg, route intraperitoneal. The following applies: in vivo. The method, boiled down:
as §1

With `CN1C(=O)C(=Cc2cn(Cc3ccccc3)c3ccccc23)C(=O)N(C)C1=O`, the MTD at 456 h in data set [1] came out at 400 mg/kg. Moreover, the Activity entry in the data set with Mus musculus [2], in the data set on Mus musculus [3] and with Mus musculus [4] was “Non-toxic” in each case.
